Source: ChEMBL document CHEMBL3425499, “Iridoid glycosides from Barleria lupulina” (J Nat Prod, 2015)
Converted amounts (≈) assume the structure as drawn. The source made the active and inactive calls. The calls are words filed in the database; no cut-off is given here.

What was measured:
U-251 = assay: Cytotoxicity against Stat3-activated human U251MG cells assessed as growth inhibition at 20 ug/ml after 72 hrs by CyQuant assay; format: functional, cell-based
Outline: (§1)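 Cells were seeded at 1000 per well and grown 24 h. They were then exposed to 20 μg/mL compound for 72 h. Viability was measured by the CyQuant assay following the kit instructions and expressed relative to DMSO-treated control cells.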

MDA-MB-231 = assay: Cytotoxicity against Stat3-activated human MDA-MB-231 cells assessed as growth inhibition at 20 ug/ml after 72 hrs by CyQuant assay; format: functional, cell-based; outline: as §1
NIH3T3 = assay: Cytotoxicity against mouse NIH/3T3 cells assessed as growth inhibition at 20 ug/ml after 72 hrs by CyQuant assay
[1] = Antioxidant activity assessed as DPPH free radical scavenging activity measured as decoloration of a MeOH solution after 10 mins by spectrophotometry; format: physicochemical
Outline: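 Compounds were dissolved in MeOH at various concentrations and mixed with a methanolic DPPH solution. Mixtures were held 10 min in the dark, then remaining DPPH was read as absorbance at 517 nm. Scavenging was calculated against a blank of DPPH plus solvent, taken as 100%.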

| IC50 [1] [µg/mL] | Structure (SMILES) | inhibition (U-251) | inhibition (MDA-MB-231) | inhibition (NIH3T3) |
| --- | --- | --- | --- | --- |
|  | C[C@]1(O)CC[C@@H]2C(C(=O)O)=CO[C@@H](O[C@@H]3O[C@H](CO)[C@@H](O)[C@H](O)[C@H]3O)[C@@H]21 | inactive | inactive | inactive |
| 486.5 (≈ 818 µM) | COC(=O)C1=CO[C@@H](O[C@@H]2O[C@H](CO)[C@@H](O)[C@H](O)[C@H]2O)[C@H]2[C@@H]1[C@H](OC(=O)/C=C/c1ccc(O)cc1)C[C@]2(C)OC(C)=O |  |  |  |
|  | COC(=O)C1=CO[C@@H](O[C@@H]2O[C@H](COC=O)[C@@H](O)[C@H](O)[C@H]2O)[C@H]2[C@@H]1[C@H](O)C[C@]2(C)OC(C)=O | inactive | inactive | inactive |
|  | COc1ccc(/C=C/C(=O)O[C@@H]2C[C@](C)(OC(C)=O)[C@H]3[C@H](O[C@@H]4O[C@H](CO)[C@@H](O)[C@H](O)[C@H]4O)OC=C(C(=O)O)[C@H]32)cc1 | inactive | inactive | inactive |
|  | COC(=O)C1=CO[C@@H](O[C@@H]2O[C@H](CO)[C@@H](O)[C@H](O)[C@H]2O)[C@H]2[C@@H]1[C@H](OC(C)=O)C[C@]2(C)OC(C)=O | inactive | inactive | inactive |
|  | COC(=O)C1=CO[C@@H](O[C@@H]2O[C@H](CO)[C@@H](O)[C@H](O)[C@H]2O)[C@@H]2[C@@](C)(OC(C)=O)CC[C@]12O | inactive | inactive | inactive |
|  | C[C@]1(O)C[C@@H](O)[C@@H]2C(C(=O)O)=CO[C@@H](O[C@@H]3O[C@H](COC=O)[C@@H](O)[C@H](O)[C@H]3O)[C@@H]21 | inactive | inactive | inactive |
| 7.63 (≈ 43.3 µM) | O=C1O[C@H]([C@@H](O)CO)C(O)=C1O [ASCORBIC ACID] |  |  |  |
|  | C[C@]1(O)C[C@@H](OC=O)[C@@H]2C(C(=O)O)=CO[C@@H](O[C@@H]3O[C@H](CO)[C@@H](O)[C@H](O)[C@H]3O)[C@@H]21 | inactive | inactive | inactive |
| 286.4 (≈ 639 µM) | COC(=O)C1=CO[C@@H](O[C@@H]2O[C@H](CO)[C@@H](O)[C@H](O)[C@H]2O)[C@H]2[C@@H]1[C@H](OC(C)=O)C[C@]2(C)O | inactive | inactive | inactive |
| 78.6 (≈ 200 µM) | C[C@]1(O)C[C@@H](O)[C@@H]2C(C(=O)O)=CO[C@@H](O[C@@H]3O[C@H](CO)[C@@H](O)[C@H](O)[C@H]3O)[C@@H]21 [SHANZHISIDE] | inactive | inactive | inactive |
|  | COc1ccc(/C=C\C(=O)O[C@@H]2C[C@](C)(OC(C)=O)[C@H]3[C@H](O[C@@H]4O[C@H](CO)[C@@H](O)[C@H](O)[C@H]4O)OC=C(C(=O)O)[C@H]32)cc1 | inactive | inactive | inactive |
|  | COC(=O)C1=CO[C@@H](O[C@@H]2O[C@H](COC=O)[C@@H](O)[C@H](O)[C@H]2O)[C@H]2[C@@H]1[C@H](OC(C)=O)C[C@]2(C)OC(C)=O | inactive | inactive | inactive |
| 110.3 (≈ 246 µM) | COC(=O)C1=CO[C@@H](O[C@@H]2O[C@H](CO)[C@@H](O)[C@H](O)[C@H]2O)[C@H]2[C@@H]1[C@H](O)C[C@]2(C)OC(C)=O [BARLERIN] | inactive | inactive | inactive |
|  | CC(=O)O[C@@]1(C)C[C@@H](O)[C@@H]2C(C(=O)O)=CO[C@@H](O[C@@H]3O[C@H](CO)[C@@H](O)[C@H](O)[C@H]3O)[C@@H]21 | inactive | inactive | inactive |
| 97.5 (≈ 240 µM) | COC(=O)C1=CO[C@@H](O[C@@H]2O[C@H](CO)[C@@H](O)[C@H](O)[C@H]2O)[C@H]2[C@@H]1[C@H](O)C[C@]2(C)O [SHANZHISIDE METHYL ESTER] | inactive | inactive | inactive |

| Structure (SMILES) | IC50 [1] [µg/mL] | inhibition (U-251) | inhibition (MDA-MB-231) | inhibition (NIH3T3) |
| --- | --- | --- | --- | --- |
| O=c1c(O)c(-c2ccc(O)c(O)c2)oc2cc(O)cc(O)c12 [QUERCETIN] | 9.52 (≈ 31.5 µM) |  |  |  |
| O=C(O)c1cc(O)c(O)c(O)c1 [GALLIC ACID] | 2.79 (≈ 16.4 µM) |  |  |  |
